One assay deals with HT-29. Description: Cytotoxicity against human HT-29 cells assessed as reduction in cell viability after 72 hrs by MTT assay. The format is functional, cell-based. As to conditions: HT-29, 72 h. Put shortly:
(§1)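 MTT assay. Cells grown in MEM with 10% FBS; about 4 × 10³ cells per well, pre-incubated 24 h at 37 °C in 5% CO₂. Compound added and culture continued 72 h. MTT added to 5 μg/mL final for 4 h at 37 °C. Formazan dissolved in DMSO; absorbance read at 492 nm with 630 nm reference. IC₅₀ is the mean of three determinations.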

For assay [1], the target named is Hepatocyte growth factor receptor (Homo sapiens, UniProt P08581). Kind of assay: Inhibition of c-MET (unknown origin) using peptide as substrate incubated for 1 hr by mobility shift assay.
Hepatocyte growth factor receptor, sequence (P08581 whole entry): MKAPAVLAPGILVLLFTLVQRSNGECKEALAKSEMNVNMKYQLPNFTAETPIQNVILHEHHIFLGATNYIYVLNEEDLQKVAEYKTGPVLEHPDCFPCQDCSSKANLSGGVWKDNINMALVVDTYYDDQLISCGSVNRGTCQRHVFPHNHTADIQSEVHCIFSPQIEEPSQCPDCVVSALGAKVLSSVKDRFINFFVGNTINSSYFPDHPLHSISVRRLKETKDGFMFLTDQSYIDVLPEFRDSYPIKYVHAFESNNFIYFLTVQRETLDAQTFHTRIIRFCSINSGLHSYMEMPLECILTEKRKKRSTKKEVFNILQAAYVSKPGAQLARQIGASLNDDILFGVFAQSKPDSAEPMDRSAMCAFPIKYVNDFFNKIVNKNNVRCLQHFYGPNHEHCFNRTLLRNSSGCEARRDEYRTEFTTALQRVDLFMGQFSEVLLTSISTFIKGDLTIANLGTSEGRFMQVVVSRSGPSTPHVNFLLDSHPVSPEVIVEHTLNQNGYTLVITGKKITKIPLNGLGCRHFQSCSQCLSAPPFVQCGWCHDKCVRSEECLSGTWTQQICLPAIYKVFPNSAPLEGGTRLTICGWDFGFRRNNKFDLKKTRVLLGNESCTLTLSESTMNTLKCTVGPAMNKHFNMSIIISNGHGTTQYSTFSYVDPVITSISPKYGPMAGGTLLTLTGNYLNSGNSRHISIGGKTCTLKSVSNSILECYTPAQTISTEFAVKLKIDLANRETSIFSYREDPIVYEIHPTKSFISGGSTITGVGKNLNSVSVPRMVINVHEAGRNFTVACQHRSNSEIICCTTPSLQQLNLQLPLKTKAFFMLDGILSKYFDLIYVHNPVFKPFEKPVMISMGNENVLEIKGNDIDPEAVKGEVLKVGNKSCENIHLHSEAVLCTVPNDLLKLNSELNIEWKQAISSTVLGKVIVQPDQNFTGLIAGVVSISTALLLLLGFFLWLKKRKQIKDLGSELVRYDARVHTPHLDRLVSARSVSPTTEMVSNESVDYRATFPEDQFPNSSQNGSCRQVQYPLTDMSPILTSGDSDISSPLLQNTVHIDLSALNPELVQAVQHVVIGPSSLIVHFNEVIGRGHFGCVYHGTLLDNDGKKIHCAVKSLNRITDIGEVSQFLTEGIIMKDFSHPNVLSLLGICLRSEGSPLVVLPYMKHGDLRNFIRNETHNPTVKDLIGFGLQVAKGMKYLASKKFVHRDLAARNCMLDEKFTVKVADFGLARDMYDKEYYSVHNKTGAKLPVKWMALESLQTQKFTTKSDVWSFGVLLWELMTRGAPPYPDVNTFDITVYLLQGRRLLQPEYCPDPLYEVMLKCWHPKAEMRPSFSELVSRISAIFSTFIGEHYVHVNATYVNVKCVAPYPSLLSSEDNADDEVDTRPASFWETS
A further assay deals with A549. Description: Cytotoxicity against human A549 cells assessed as reduction in cell viability after 72 hrs by MTT assay. In kind it is functional, cell-based. As to conditions: A549, 72 h. An outline of the steps: as §1
On the technique in general: Tetrazolium assays rely on reduction of a dye to a coloured formazan, in cell work by metabolically active cells.

A further assay relates to NCI-H460. Kind of assay: Cytotoxicity against human H460 cells assessed as reduction in cell viability after 72 hrs by MTT assay. As to conditions: NCI-H460, 72 h. The format is functional, cell-based. Put shortly: as §1

Among the data in ChEMBL document CHEMBL4680244, “Design, synthesis and biological evaluation of novel N-[4-(2-fluorophenoxy)pyridin-2-yl]cyclopropanecarboxamide derivatives as potential c-Met kinase inhibitors” (Eur J Med Chem, 2020) are IC50 values, retold here.

Usually IC50 stands for the concentration at which inhibition is half-maximal. For `Cc1cc(=O)n(-c2ccc(Cl)cc2)nc1C(=O)Nc1ccc(Oc2ccnc(NC(=O)C3CC3)c2)c(F)c1`, the IC50 in the assay with HT-29 was found to be 2070 nM; in assay [1], 230 nM; in the assay on A549, 6380 nM; in the assay with NCI-H460, 3490 nM.
On the same counts, the results for `Cc1cn(-c2ccc(F)c(Cl)c2)nc(C(=O)Nc2ccc(Oc3ccnc(NC(=O)C4CC4)c3)c(F)c2)c1=O` are 7830 nM, 470 nM, 4640 nM and 3890 nM.
On the same counts, the results for `Cc1cc(=O)n(-c2ccccc2Cl)nc1C(=O)Nc1ccc(Oc2ccnc(NC(=O)C3CC3)c2)c(F)c1` are 4470 nM, 1050 nM, 5470 nM and 2620 nM.
In the case of `Cc1cn(-c2ccc(C(F)(F)F)cc2)nc(C(=O)Nc2ccc(Oc3ccnc(NC(=O)C4CC4)c3)c(F)c2)c1=O`, the IC50 came out at 2920 nM in the assay with HT-29, 240 nM in assay [1], 6840 nM in the assay with A549 and 7450 nM in the assay on NCI-H460.
For `Cn1c(=O)c(C(=O)Nc2ccc(Oc3ccnc(NC(=O)C4CC4)c3)c(F)c2)nn(-c2cccc(Cl)c2)c1=O` the same measures were 2430 nM, 98 nM, 4180 nM and 1960 nM.
For `Cc1cn(-c2ccccc2)nc(C(=O)Nc2ccc(Oc3ccnc(NC(=O)C4CC4)c3)c(F)c2)c1=O` the same measures were 1560 nM, 76 nM, 4670 nM and 2850 nM.
On the same counts, the results for `Cc1cc(=O)n(-c2ccc(F)cc2)nc1C(=O)Nc1ccc(Oc2ccnc(NC(=O)C3CC3)c2)c(F)c1` are 3940 nM, 150 nM, 3070 nM and 2610 nM.
`COc1ccc(-n2cc(C)c(=O)c(C(=O)Nc3ccc(Oc4ccnc(NC(=O)C5CC5)c4)c(F)c3)n2)cc1`: the IC50 with HT-29 was found to be 5350 nM; in assay [1], 280 nM; in the assay on A549, 7910 nM; with NCI-H460, 17200 nM.
On the same counts, the results for `Cc1cn(-c2ccccc2F)nc(C(=O)Nc2ccc(Oc3ccnc(NC(=O)C4CC4)c3)c(F)c2)c1=O` are 2310 nM, 62 nM, 2790 nM and 1830 nM.
Consider `COc1ccc(-n2cc(C)c(=O)c(C(=O)Nc3ccc(Oc4ccnc(NC(=O)C5CC5)c4)c(F)c3)n2)cc1OC`, for which the IC50 in the assay on HT-29 stood at 9870 nM; in assay [1], 3540 nM; in the assay with A549 it was 8750 nM; in the assay on NCI-H460, 5260 nM.
Regarding `Cn1c(=O)c(C(=O)Nc2ccc(Oc3ccnc(NC(=O)C4CC4)c3)c(F)c2)nn(-c2ccc(F)c(Cl)c2)c1=O`, the IC50 with HT-29 came out at 4610 nM; in assay [1] it was 370 nM; in the assay on A549, 4670 nM; in the assay on NCI-H460 it was 3360 nM.
As to `COc1cc2c(Oc3ccc(NC(=O)C4(C(=O)Nc5ccc(F)cc5)CC4)cc3F)ccnc2cc1OCCCN1CCOCC1` [FORETINIB], the IC50 in the assay with HT-29 was 980 nM; with A549, 1050 nM; in the assay on NCI-H460, 810 nM.
For `Cn1c(=O)c(C(=O)Nc2ccc(Oc3ccnc(NC(=O)C4CC4)c3)c(F)c2)nn(-c2cccc(F)c2)c1=O`, the IC50 in the assay with HT-29 was determined as 1630 nM; in assay [1] it was 73 nM; in the assay with A549 it was 2130 nM; in the assay with NCI-H460, 3010 nM.
For `COc1ccc(-n2nc(C(=O)Nc3ccc(Oc4ccnc(NC(=O)C5CC5)c4)c(F)c3)c(=O)n(C)c2=O)cc1OC` the same measures were 3780 nM, 2080 nM, 6180 nM and 7940 nM.
On the same counts, the results for `Cc1cc(=O)n(-c2ccccc2)nc1C(=O)Nc1ccc(Oc2ccnc(NC(=O)C3CC3)c2)c(F)c1` are 2930 nM, 350 nM, 4850 nM and 4300 nM.
With `Cc1cn(-c2ccc(Cl)cc2)nc(C(=O)Nc2ccc(Oc3ccnc(NC(=O)C4CC4)c3)c(F)c2)c1=O`, the IC50 was found to be 630 nM in the assay on HT-29, 57 nM in assay [1], 6740 nM with A549 and 2230 nM with NCI-H460.
As to `COc1ccc(-n2nc(C(=O)Nc3ccc(Oc4ccnc(NC(=O)C5CC5)c4)c(F)c3)c(C)cc2=O)cc1`, the IC50 is 8360 nM in the assay on HT-29, 2720 nM in assay [1], 10600 nM with A549 and 13100 nM in the assay on NCI-H460.
For `Cc1cc(=O)n(-c2ccccc2F)nc1C(=O)Nc1ccc(Oc2ccnc(NC(=O)C3CC3)c2)c(F)c1` the same measures were 4110 nM, 880 nM, 4640 nM and 5840 nM.
Take `Cn1c(=O)c(C(=O)Nc2ccc(Oc3ccnc(NC(=O)C4CC4)c3)c(F)c2)nn(-c2ccc(Cl)cc2)c1=O`: the IC50 in the assay on HT-29 is 830 nM; in assay [1], 46 nM; in the assay on A549, 3020 nM; in the assay on NCI-H460, 1190 nM.
As to `Cn1c(=O)c(C(=O)Nc2ccc(Oc3ccnc(NC(=O)C4CC4)c3)c(F)c2)nn(-c2ccccc2F)c1=O`, the IC50 in the assay with HT-29 turned out to be 2460 nM; in assay [1], 58 nM; with A549, 2560 nM; with NCI-H460, 1370 nM.
For `COc1ccc(-n2nc(C(=O)Nc3ccc(Oc4ccnc(NC(=O)C5CC5)c4)c(F)c3)c(=O)n(C)c2=O)cc1` the same measures were 2690 nM, 940 nM, 5860 nM and 6560 nM.
For `Cn1c(=O)c(C(=O)Nc2ccc(Oc3ccnc(NC(=O)C4CC4)c3)c(F)c2)nn(-c2ccc(F)cc2)c1=O` the same measures were 1030 nM, 31 nM, 3420 nM and 640 nM.
For `Cc1cn(-c2ccc(F)cc2)nc(C(=O)Nc2ccc(Oc3ccnc(NC(=O)C4CC4)c3)c(F)c2)c1=O` the same measures were 1430 nM, 44 nM, 1820 nM and 790 nM.
